Here are results for one molecule from ChEMBL document CHEMBL1156469 (2007).

The subject of test [1] is Osteoblast. The test can be described thus: Inhibition of etoposide-induced apoptosis in rat primary osteoblast cells after 24 hrs by flow cytometry. In kind it is functional, cell-based. In short, it runs like this: (§1)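 Cells washed in PBS, held 30 min in 0.5% Triton X-100/PBS/0.05% RNase A, then propidium iodide (50 μg/ml) added and kept on ice 15–30 min. Apoptosis is the hypodiploid fraction below the G0/G1 peak, by flow cytometry. Run in triplicate and repeated on three occasions.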
Background: Flow cytometry measures light scatter and fluorescence of single cells or particles in a stream.

Test [2] deals with Osteoblast. The experiment in a line: Effect on actin beta gene expression in rat primary osteoblast cells assessed as expression ratio of treated to untreated control by microarray analysis. In kind it is functional.
The subject of test [3] is Osteoblast. The test can be described thus: Effect on fibroblast growth factor receptor 3 gene expression in rat primary osteoblast cells assessed as expression ratio of treated to untreated control by microarray analysis. In kind it is functional.
Test [4] addresses Forkhead box protein O3 (Homo sapiens) (UniProt O43524). The experiment in a line: Inhibition of IGF-induced FOXO3a phosphorylation at Thr32 residue in human MDA-MB-231 cells by Western blot. In kind it is cell-based. In short, it runs like this: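 MDA-MB-231 breast cancer cells, control or resveratrol-treated, then exposed or not to IGF. Lysates resolved by SDS-PAGE, transferred to nitrocellulose, probed with specific primary and secondary antibodies, and detected by ECL. Membranes stripped and reprobed where indicated.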

For test [5], the system named is Osteoblast. The test can be described thus: Effect on transforming growth factor beta 3 gene expression in rat primary osteoblast cells assessed as expression ratio of treated to untreated control by microarray analysis. In kind it is functional. An outline of the steps:
(§2)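 Resveratrol-treated and vehicle-treated primary osteoblasts were profiled on a mouse osteogenesis-focused cDNA array (GEArray Q series) built to track gene expression during osteogenic differentiation. Each gene's signal in treated cells was expressed as a ratio to untreated control.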

Test [6] in a line: Reversal of induction in BMP2 expression in mouse MC3T3-E1 cells transfected with dominant-negative mutant Src expression vector at 1 uM by Western blot. In kind it is functional, cell-based. In short, it runs like this:
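Src phosphorylation, ERα nuclear translocation and BMP-2 protein analysed by Western blot with ECL detection. Three independent experiments.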
On the technique in general: In western blotting, separated proteins are transferred to a membrane and probed.

The test system of test [7] is Osteoblast. The test can be described thus: Effect on annexin A5 gene expression in rat primary osteoblast cells assessed as expression ratio of treated to untreated control by microarray analysis. In kind it is functional.
Test [8] has as its target Forkhead box protein O3 (Homo sapiens) (UniProt O43524). The test can be described thus: Reversal of induction of FOXO3a activity in human MDA-MB-231 cells transfected with constitutively activated Akt mutant. In kind it is cell-based.
Test [9] deals with Alkaline phosphatase (Rattus norvegicus) (UniProt Q9JKS8). The test can be described thus: Increase in ALP activity in rat primary osteoblast cells at 0.1 to 10 uM after 7 days. In kind it is cell-based.
For test [10], the system named is MC3T3-E1. The test can be described thus: Inhibition of TNF-alpha-induced apoptosis in mouse MC3T3-E1 cells after 24 hrs by flow cytometry. In kind it is functional, cell-based. An outline of the steps:
as §1

Test [11] deals with Osteoblast. The experiment in a line: Increase in osteopontin mRNA levels in rat primary osteoblast cells at 1 uM after 72 hrs by RT-PCR. In kind it is functional, cell-based. In short, it runs like this:
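Cells treated with 1 μm for 72 h; osteocalcin and osteopontin mRNA by RT-PCR, 30 cycles (95/52/72 °C, 1 min each), ethidium bromide–stained agarose gels; repeated at least twice from at least two cDNA preparations.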

Test [12] relates to Osteoblast. The test can be described thus: Effect on alkaline phosphatase 2 gene expression in rat primary osteoblast cells assessed as expression ratio of treated to untreated control by microarray analysis. In kind it is functional.
Test [13] deals with Osteoblast. The experiment in a line: Effect on procollagen 1 alpha 2 gene expression in rat primary osteoblast cells assessed as expression ratio of treated to untreated control by microarray analysis. In kind it is functional. In short, it runs like this: as §2
Test [14] concerns Osteoblast. The experiment in a line: Effect on integrin beta 1 gene expression in rat primary osteoblast cells assessed as expression ratio of treated to untreated control by microarray analysis. In kind it is functional. In short, it runs like this:
as §2

Test [15] concerns Osteoblast. The test can be described thus: Effect on platelet derived growth factor alpha gene expression in rat primary osteoblast cells assessed as expression ratio of treated to untreated control by microarray analysis. In kind it is functional. An outline of the steps: as §2
Test [16] has as its target T1, Estrogen receptor (Mus musculus) (UniProt P19785).
T1 sequence (whole entry): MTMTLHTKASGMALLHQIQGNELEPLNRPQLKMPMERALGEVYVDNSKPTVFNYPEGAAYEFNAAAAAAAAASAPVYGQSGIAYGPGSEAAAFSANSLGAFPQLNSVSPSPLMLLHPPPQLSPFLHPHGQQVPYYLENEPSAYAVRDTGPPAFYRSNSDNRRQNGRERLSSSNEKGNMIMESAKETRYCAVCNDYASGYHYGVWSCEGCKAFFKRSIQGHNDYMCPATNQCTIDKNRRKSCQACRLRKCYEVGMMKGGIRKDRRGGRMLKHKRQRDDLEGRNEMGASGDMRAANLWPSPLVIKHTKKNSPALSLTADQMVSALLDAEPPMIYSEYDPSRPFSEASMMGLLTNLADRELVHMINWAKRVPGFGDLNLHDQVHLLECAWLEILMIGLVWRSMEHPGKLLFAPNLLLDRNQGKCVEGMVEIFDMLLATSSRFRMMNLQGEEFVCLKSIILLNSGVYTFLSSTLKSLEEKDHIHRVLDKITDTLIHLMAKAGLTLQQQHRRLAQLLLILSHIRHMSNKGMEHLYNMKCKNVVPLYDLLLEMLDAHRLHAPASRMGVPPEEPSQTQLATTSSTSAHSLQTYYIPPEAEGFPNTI
The test can be described thus: Reversal of increase in DNA-binding activity of ERalpha in nuclear extracts of mouse MC3T3-E1 cells by electrophoretic mobility shift assays in presence of PP2. In kind it is cell-based. An outline of the steps:
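Nuclear extracts of MC3T3-E1 cells. ER-binding probe [α-32P]dCTP end-labeled, 20-min binding at room temperature, 5-fold unlabeled competitor where used. Complexes resolved on 5% nondenaturing PAGE in Tris-borate-EDTA pH 8.3, then autoradiography.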
For orientation: Mobility shift assays separate free from complexed probe on a gel.

Test [17] has as its system Osteoblast. The test can be described thus: Effect on fibroblast growth factor 2 gene expression in rat primary osteoblast cells assessed as expression ratio of treated to untreated control by microarray analysis. In kind it is functional.
For test [18], the system named is MC3T3-E1. The test can be described thus: Increase in BMP2 expression in mouse MC3T3-E1 cells expressing pBMP2 mutant at 1 uM after 4 hrs by luciferase method relative to control. In kind it is functional, cell-based. In short, it runs like this: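 MC3T3-E1 cells transfected with BMP-2 promoter–luciferase constructs (full promoter or deletions), treated with 1 μm or vehicle for 4 h; Dual-Luciferase assay; means ± S.D.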

Another test concerns MG-63. The test can be described thus: Increase in proliferation of human MG63 cells at 0.1 to 10 uM after 24 hr by flow cytometry. In kind it is functional, cell-based.
The test system of the next test is MDA-MB-231. The test can be described thus: Reduction in anchorage-independent colony formation of human MDA-MB-231 cells at 1 uM by soft agar colony forming assay. In kind it is functional, cell-based. In short, it runs like this: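 Seeded in 0.35% noble agar in DMEM/10% FBS over a 0.7% agar bed. Colonies of at least 50 μm counted after 3 weeks under a dissecting microscope, six replicates per treatment. Three separate experiments.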

In test [19] the test system is Osteoblast. The test can be described thus: Effect on ubiquitin-conjugating enzyme E2D 3 gene expression in rat primary osteoblast cells assessed as expression ratio of treated to untreated control by microarray analysis. In kind it is functional. In short, it runs like this:
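GEArray Q series Mouse Osteogenesis cDNA array profiling osteogenic-differentiation genes in treated versus vehicle-treated primary osteoblasts.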

Test [20] has as its system Rattus norvegicus. The experiment in a line: Increase in serum BMP2 levels in orally dosed ovariectomized Wistar rat after 10 weeks by ELISA relative to sham operated control. In kind it is functional, organism-based. In short, it runs like this: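 Ovariectomized rats given indicated doses or estrogen by oral feeding; serum BMP-2 by ELISA 10 weeks after surgery; compared with sham-operated group; n = 8/group, means ± S.D.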

Test [21] deals with Rattus norvegicus. The experiment in a line: Increase in bone mineral density in ovariectomized Wistar rat dosed orally after 10 weeks. In kind it is functional, organism-based. An outline of the steps: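 Female Wistar rats sham-operated or ovariectomized, fed compound orally every 2 days at indicated doses; femur/tibia BMD by DEXA under ketamine (87 mg/kg)/xylazine (13 mg/kg) anesthesia and serum ALP measured 10 weeks after surgery; n = 8/group, means ± S.D.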

Active and inactive are the calls of the source. The rule behind the calls is not given here.

Sequence of Forkhead box protein O3 (Homo sapiens) (O43524 whole entry): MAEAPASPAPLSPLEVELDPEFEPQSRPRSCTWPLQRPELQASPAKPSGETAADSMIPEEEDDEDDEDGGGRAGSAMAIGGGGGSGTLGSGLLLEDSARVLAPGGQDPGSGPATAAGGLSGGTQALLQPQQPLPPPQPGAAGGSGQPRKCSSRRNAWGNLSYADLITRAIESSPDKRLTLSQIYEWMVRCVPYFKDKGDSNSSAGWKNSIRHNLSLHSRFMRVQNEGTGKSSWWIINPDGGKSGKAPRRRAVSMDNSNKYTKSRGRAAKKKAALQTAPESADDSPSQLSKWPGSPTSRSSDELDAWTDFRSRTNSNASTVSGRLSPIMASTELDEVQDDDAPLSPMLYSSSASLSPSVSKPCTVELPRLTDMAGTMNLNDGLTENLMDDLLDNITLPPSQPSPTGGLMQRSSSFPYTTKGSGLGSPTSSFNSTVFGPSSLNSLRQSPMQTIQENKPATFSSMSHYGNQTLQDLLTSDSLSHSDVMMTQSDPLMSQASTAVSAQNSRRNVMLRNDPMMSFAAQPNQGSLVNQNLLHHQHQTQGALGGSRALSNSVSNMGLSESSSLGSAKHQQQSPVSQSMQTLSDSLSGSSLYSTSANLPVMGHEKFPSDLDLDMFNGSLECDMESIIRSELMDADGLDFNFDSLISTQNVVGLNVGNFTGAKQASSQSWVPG
Sequence of Alkaline phosphatase (Rattus norvegicus) (Q9JKS8 as listed by the source): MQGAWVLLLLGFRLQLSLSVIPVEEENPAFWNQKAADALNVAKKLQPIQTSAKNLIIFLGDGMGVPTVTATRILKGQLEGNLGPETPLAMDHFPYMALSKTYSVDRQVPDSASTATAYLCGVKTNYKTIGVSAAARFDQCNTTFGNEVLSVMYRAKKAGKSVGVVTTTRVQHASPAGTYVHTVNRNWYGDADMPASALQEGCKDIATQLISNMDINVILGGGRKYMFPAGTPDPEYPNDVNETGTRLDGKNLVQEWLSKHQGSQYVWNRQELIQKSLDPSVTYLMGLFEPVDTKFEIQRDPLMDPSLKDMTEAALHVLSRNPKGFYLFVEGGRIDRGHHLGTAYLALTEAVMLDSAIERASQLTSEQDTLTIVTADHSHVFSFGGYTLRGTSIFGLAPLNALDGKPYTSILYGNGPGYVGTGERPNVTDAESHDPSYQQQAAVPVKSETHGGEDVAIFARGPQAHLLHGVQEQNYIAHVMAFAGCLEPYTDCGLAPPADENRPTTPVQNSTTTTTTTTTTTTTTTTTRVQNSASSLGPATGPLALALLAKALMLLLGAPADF

On to `Oc1ccc(/C=C/c2cc(O)cc(O)c2)cc1` [RESVERATROL], for which the outcome (in the test on Osteoblast [1]; in test [4]; in test [6]; in test [8]; in test [9]; in the test with MC3T3-E1 [10]) was Active. Moreover, the result (in the test with Osteoblast [11]; in test [16]; with MC3T3-E1 [18]; with MG-63; with MDA-MB-231; with Rattus norvegicus [20]) was Active. For the same molecule, the Ratio in the test with Osteoblast [2] is listed as 1; with Osteoblast [3] it was 0.9; in the test with Osteoblast [5] it was 2.56; in the test on Osteoblast [7], 4.02; in the test on Osteoblast [12] it was 8.63; in the test with Osteoblast [13], 8.24. In addition, the Ratio in the test on Osteoblast [14] is listed as 2.97; in the test with Osteoblast [15], 4.34; in the test on Osteoblast [17], 2.76; in the test with Osteoblast [19], 3.73. Further, in the test with Rattus norvegicus [21], the Activity entry was “Dose-dependent effect”.
